The source of these data is ChEMBL document CHEMBL1130143, “Probes for narcotic receptor-mediated phenomena. 25. Synthesis and evaluation of N-alkyl-substituted (alpha-piperazinylbenzyl)benzamides as novel, highly selective delta opioid receptor agonists” (J Med Chem, 1997).

A value given as a limit tells only on which side of the number the result lay.

One experiment has as its target Mu-type opioid receptor (Rattus norvegicus, UniProt P33535). In words: Binding affinity for Opioid receptor mu 1 by the inhibition of binding of [3H]DAMGO in rat brain membranes. The class given is cell membranes. In short, it runs like this:
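Rat brain membranes with [³H]DAMGO at 1-3 nM, incubated 4 h at 25 °C in 50 mM Tris-HCl pH 7.4 plus protease inhibitor cocktail. Nonspecific binding measured with 20 μM levallorphan. Radioligand displaced by nine drug concentrations, in two runs. Drugs diluted in 10 mM Tris-HCl pH 7.4 containing 1 mg/mL BSA. IC50 reported.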

Experiment [1] concerns the target Kappa-type opioid receptor (Cavia porcellus, UniProt P41144). Put plainly: Binding affinity for Opioid receptor kappa 1 by the inhibition of binding of [3H]U-69593 in guinea pig brain membranes. In kind it is cell membranes. In short, it runs like this: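 Guinea pig brain membranes, first depleted of μ and δ sites by pretreatment with irreversible ligands BIT and FIT. Nonspecific binding from 1 μM U69,593. Nine concentrations, run twice. IC50 reported.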

Experiment [2] has as its target Delta-type opioid receptor (Rattus norvegicus, UniProt P33533). In words: Binding affinity for Opioid receptor delta 1 by the inhibition of binding of [3H]DADAL in rat brain membranes. The class given is cell membranes. In short, it runs like this: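 Rat brain membranes labelled with [³H]DADLE at 1.7-2.5 nM. Incubation 3-4 h at 25 °C in Tris-HCl pH 7.4 with 100 mM choline chloride, 3 mM MnCl₂, protease inhibitor cocktail and 100 nM DAMGO to block μ sites. Nonspecific binding defined with 20 μM levallorphan. Nine test concentrations, run twice. IC50 reported.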

A further experiment is filed under the species Cavia porcellus. Put plainly: Binding affinity ratio of kappa opioid receptor (guinea pig brain membranes) with respect to delta opioid receptor( rat brain membranes). In kind it is cell membranes. The following applies: Membrane. In short, it runs like this: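 Ratio of IC50 from [³H]U69,593 binding to μ/δ-depleted guinea pig brain membranes over IC50 from [³H]DADLE binding to rat brain membranes (μ sites blocked with 100 nM DAMGO). Both assays run at 25 °C in Tris-HCl pH 7.4, nine concentrations, run twice.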

The target of experiment [3] is Opioid receptors; mu & delta (Rattus norvegicus) (UniProt P33533+P33535). Put plainly: Binding affinity ratio on mu opioid receptor( rat brain membranes) with respect to delta opioid receptor (rat brain membranes). The method in brief:
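Ratio of IC50 from [³H]DAMGO binding to rat brain membranes over IC50 from [³H]DADLE binding to rat brain membranes (μ sites blocked with 100 nM DAMGO). Both assays run at 25 °C in Tris-HCl pH 7.4, nine concentrations, run twice.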

Chain of Mu-type opioid receptor (P33535 whole entry): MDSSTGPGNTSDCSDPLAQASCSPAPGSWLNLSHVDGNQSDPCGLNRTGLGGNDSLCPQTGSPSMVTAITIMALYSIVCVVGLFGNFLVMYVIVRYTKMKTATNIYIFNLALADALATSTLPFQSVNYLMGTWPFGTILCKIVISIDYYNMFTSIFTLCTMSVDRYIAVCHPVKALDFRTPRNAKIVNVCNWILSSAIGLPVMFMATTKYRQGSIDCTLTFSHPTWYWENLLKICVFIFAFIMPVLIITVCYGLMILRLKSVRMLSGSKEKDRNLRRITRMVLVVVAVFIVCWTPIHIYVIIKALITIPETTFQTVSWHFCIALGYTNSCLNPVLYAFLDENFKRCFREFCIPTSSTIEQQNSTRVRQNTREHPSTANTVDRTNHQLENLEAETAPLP
Chain of Kappa-type opioid receptor (P41144 whole entry): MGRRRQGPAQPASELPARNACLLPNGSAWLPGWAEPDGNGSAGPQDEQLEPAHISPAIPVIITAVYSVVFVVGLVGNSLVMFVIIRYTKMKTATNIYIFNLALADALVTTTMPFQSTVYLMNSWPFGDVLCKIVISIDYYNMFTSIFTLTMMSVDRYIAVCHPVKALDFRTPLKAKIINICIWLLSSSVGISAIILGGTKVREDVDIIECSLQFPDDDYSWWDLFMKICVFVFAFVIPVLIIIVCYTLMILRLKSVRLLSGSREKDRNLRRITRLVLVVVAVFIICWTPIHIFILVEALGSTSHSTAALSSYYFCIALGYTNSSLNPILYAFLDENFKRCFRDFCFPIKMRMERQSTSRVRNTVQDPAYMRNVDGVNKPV
Chain of Delta-type opioid receptor (P33533 whole entry): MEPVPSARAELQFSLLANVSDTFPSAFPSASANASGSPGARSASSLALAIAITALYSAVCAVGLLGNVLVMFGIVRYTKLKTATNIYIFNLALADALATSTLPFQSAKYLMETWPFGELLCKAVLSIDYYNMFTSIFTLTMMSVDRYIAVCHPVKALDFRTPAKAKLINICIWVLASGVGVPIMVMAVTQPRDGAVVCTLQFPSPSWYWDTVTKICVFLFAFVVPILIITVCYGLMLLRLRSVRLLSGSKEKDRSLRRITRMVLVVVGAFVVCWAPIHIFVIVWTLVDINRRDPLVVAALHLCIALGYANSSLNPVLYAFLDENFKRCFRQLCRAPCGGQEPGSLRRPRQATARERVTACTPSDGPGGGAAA
Chain of Opioid receptors; mu & delta (Rattus norvegicus) (P33533 whole entry, looked up): as the sequence (P33533 whole entry) above
Chain of Opioid receptors; mu & delta (Rattus norvegicus) (P33535 whole entry, looked up): as the sequence (P33535 whole entry) above

As to `C=CCN1C[C@H](C)N([C@H](c2ccc(C(=O)N(CCCC)CCCC)cc2)c2cccc(OC)c2)C[C@H]1C`, the IC50 – broadly, the concentration that inhibits the measured activity by half – at Mu-type opioid receptor was > 2500 nM; in experiment [1], > 2500 nM; in experiment [2], 34.5 nM. For the same compound, the Ratio (in the experiment listed under Cavia porcellus; in experiment [3]) was > 71 throughout.
As to `C=CCN1C[C@H](C)N([C@@H](c2ccc(C(=O)N3CCCCCC3)cc2)c2cccc(OC)c2)C[C@H]1C`, the IC50 on Mu-type opioid receptor is > 2500 nM; in experiment [1] it was > 2500 nM; in experiment [2] it was 124 nM. In addition, the Ratio in the experiment listed under Cavia porcellus is > 81; in experiment [3], > 20.
Consider `C=CCN1C[C@H](C)N([C@H](c2ccc(C(=O)N(CC)CC)cc2)c2cccc(OC)c2)C[C@H]1C` [SNC-80], for which the IC50 in experiment [1] was 7070 nM.
Turning to `C=CCN1C[C@H](C)N([C@@H](c2ccc(C(=O)N(C)C)cc2)c2cccc(OC)c2)C[C@H]1C`, the IC50 at Mu-type opioid receptor is > 2500 nM; in experiment [1], > 2500 nM; in experiment [2], 234 nM. Also, the Ratio (in the experiment filed under Cavia porcellus; in experiment [3]) was > 11 throughout.
Consider `C=CCN1C[C@H](C)N([C@@H](c2ccc(C(=O)NCC)cc2)c2cccc(OC)c2)C[C@H]1C`, for which the IC50 amounted to 169 nM on Mu-type opioid receptor, 1630 nM in experiment [1] and 34.4 nM in experiment [2]. In addition, the Ratio in the experiment filed under Cavia porcellus came to 48; in experiment [3], 4.9.
In the case of `C=CCN1C[C@H](C)N([C@@H](c2ccc(C(=O)N(C(C)C)C(C)C)cc2)c2cccc(OC)c2)C[C@H]1C`, the figures for the IC50 (at Mu-type opioid receptor; in experiment [1]; in experiment [2]) were > 2500 nM, > 2500 nM and 344 nM, respectively. The Ratio (in the experiment listed under Cavia porcellus; in experiment [3]) was > 7.3 throughout.
Regarding `C=CCN1C[C@H](C)N([C@@H](c2ccc(C(=O)N(CCC)CCC)cc2)c2cccc(OC)c2)C[C@H]1C`, the IC50 at Mu-type opioid receptor is 4340 nM; in experiment [1], > 10000 nM; in experiment [2], 153 nM. For the same compound, the values for the Ratio (in the experiment filed under Cavia porcellus; in experiment [3]) were > 65 and 28, respectively.
Taken in the same sequence, the figures for `C=CCN1C[C@H](C)N([C@H](c2ccc(C(N)=O)cc2)c2cccc(OC)c2)C[C@H]1C` were > 2500 nM, > 2500 nM, 451 nM, > 5.5 and > 5.5.
On to `C=CCN1C[C@H](C)N([C@@H](c2ccc(C(N)=O)cc2)c2cccc(OC)c2)C[C@H]1C`, for which the results for the IC50 (on Mu-type opioid receptor; in experiment [1]; in experiment [2]) were > 2500 nM, > 2500 nM and 389 nM, respectively. Further, the Ratio (in the experiment listed under Cavia porcellus; in experiment [3]) was > 6.4 throughout.
Regarding `C=CCN1C[C@H](C)N([C@@H](c2ccc(C(=O)N(C)CC)cc2)c2cccc(OC)c2)C[C@H]1C`, the values for the IC50 (at Mu-type opioid receptor; in experiment [1]; in experiment [2]) were > 2500 nM, > 2500 nM and 60.6 nM, respectively. Moreover, the Ratio (in the experiment filed under Cavia porcellus; in experiment [3]) was > 41 in each case.
As for `C=CCN1C[C@H](C)N([C@@H](c2ccc(C(=O)N3CCCC3)cc2)c2cccc(OC)c2)C[C@H]1C`, the IC50 is > 2500 nM on Mu-type opioid receptor, > 10000 nM in experiment [1] and 265 nM in experiment [2]. For the same compound, the Ratio was > 38 in the experiment listed under Cavia porcellus and > 9.4 in experiment [3].
On the same counts, the results for `C=CCN1C[C@H](C)N([C@H](c2ccc(C(=O)NC(C)(C)C)cc2)c2cccc(OC)c2)C[C@H]1C` are > 2500 nM, > 2500 nM, 281 nM, > 8.9 and > 8.9.
Taken in the same sequence, the figures for `C=CCN1C[C@H](C)N([C@@H](c2ccc(C(=O)N3CCCCC3)cc2)c2cccc(OC)c2)C[C@H]1C` were > 2500 nM, > 10000 nM, 450 nM, > 22 and > 5.5.
For `C=CCN1C[C@H](C)N([C@@H](c2ccc(C(=O)N(CC)CCCC)cc2)c2cccc(OC)c2)C[C@H]1C`, the concentration for half-maximal inhibition (IC50) is 5880 nM on Mu-type opioid receptor, > 10000 nM in experiment [1] and 151 nM in experiment [2]. Also, the Ratio in the experiment listed under Cavia porcellus was > 66; in experiment [3] it was 39.
